Publication PMC11661184 (bioRxiv, 2024)

Legend:
[1] = system: V5-tagged WT CaM; experiment: Immunofluorescence co-localization with V5-WT CaM in Neuro2A cells; assay type: cell-based, human; conditions: resting Neuro2A cells, Airyscan
In short: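 Neuro2A cells were grown in DMEM with 10% FBS, transfected, then placed on poly-L-lysine coverslips for 16-20 h. Cells were fixed in 4% PFA, permeabilised with 0.1% Triton and blocked in 4% BSA. Staining used anti-V5 (1:500), Alexa488 anti-mouse (1:700) and Cy3 anti-FLAG (1:500), each for 45 min at RT. Airyscan images (63x oil) were deconvolved. Per-cell pixel-intensity Pearson's R used thresholds from mono-stained samples. Mean ± SD; two-tailed t-test.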

[2] = system: TurboID-CaM C-lobe; experiment: Proximity biotinylation in HEK293T cells; assay type: cell-based, human; conditions: 50 µM biotin 15 min, basal Ca2+; n=4
In short: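 HEK293T cells co-expressed 3xFLAG-TurboID or 3xFLAG-TurboID-CaM C-lobe with 3xFLAG-hTRPA1 variants. About 48 h post-transfection, 50 uM biotin was added to the culture medium. After 15 min, cells were lysed and proteins captured on anti-FLAG resin (1 h, 4 °C), then eluted with 125 µg/ml 3xFLAG peptide. Biotinylated proteins were detected with HRP-streptavidin (1:50,000).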

[3] = system: hTRPA1 expressed in Xenopus laevis oocytes; experiment: Two-electrode voltage clamp, Ca2+ potentiation and desensitization; assay type: cell-based, human; conditions: for Potentiation by extracellular Ca2+ / Slowing of desensitization versus WT hTRPA1, intracellular Ca2+ chelated / Slowing of potentiation versus WT hTRPA1 / Slowing of desensitization versus WT hTRPA1: 1.8 mM Ca2+; for Potentiation by extracellular Ca2+: comparable peak current amplitudes; for Desensitization time constant / Potentiation time constant: 1.8 mM extracellular Ca2+, n=10 oocytes; for Slowing of desensitization versus WT hTRPA1, intracellular Ca2+ chelated: 500 µM EGTA-AM 20 min
[4] = system: CaM (Calmodulin-agarose); experiment: CaM-agarose pulldown of TRPA1 constructs; assay type: binding
In short: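 HEK293T cells were transfected with tagged TRPA1 constructs and lysed after 16-24 h in Tris pH 8.0 buffer containing 5 mM DDM and 500 µM EGTA. Free Ca²⁺ was set with CaCl₂, calculated from EGTA constants. 100 µg lysate was incubated with CaM-agarose for 1 h at 4 °C, washed, then eluted with 5 mM EGTA. Detection was by anti-FLAG or anti-MBP immunoblot, with tubulin input control. Enrichment is relative to the maximum within each replicate.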

[5] = system: hTRPA1 expressed in Xenopus laevis oocytes; assay type: cell-based, human

B1: WT hTRPA1: wild type human TRPA1 channel (protein)
chain: MKRSLRKMWRPGEKKEPQGVVYEDVPDDTEDFKESLKVVFEGSAYGLQNFNKQKKLKRCDDMDTFFLHYAAAEGQIELMEKITRDSSLEVLHEMDDYGNTPLHCAVEKNQIESVKFLLSRGANPNLRNFNMMAPLHIAVQGMNNEVMKVLLEHRTIDVNLEGENGNTAVIIACTTNNSEALQILLKKGAKPCKSNKWGCFPIHQAAFSGSKECMEIILRFGEEHGYSRQLHINFMNNGKATPLHLAVQNGDLEMIKMCLDNGAQIDPVEKGRCTAIHFAATQGATEIVKLMISSYSGSVDIVNTTDGCHETMLHRASLFDHHELADYLISVGADINKIDSEGRSPLILATASASWNIVNLLLSKGAQVDIKDNFGRNFLHLTVQQPYGLKNLRPEFMQMQQIKELVMDEDNDGCTPLHYACRQGGPGSVNNLLGFNVSIHSKSKDKKSPLHFAASYGRINTCQRLLQDISDTRLLNEGDLHGMTPLHLAAKNGHDKVVQLLLKKGALFLSDHNGWTALHHASMGGYTQTMKVILDTNLKCTDRLDEDGNTALHFAAREGHAKAVALLLSHNADIVLNKQQASFLHLALHNKRKEVVLTIIRSKRWDECLKIFSHNSPGNKCPITEMIEYLPECMKVLLDFCMLHSTEDKSCRDYYIEYNFKYLQCPLEFTKKTPTQDVIYEPLTALNAMVQNNRIELLNHPVCKEYLLMKWLAYGFRAHMMNLGSYCLGLIPMTILVVNIKPGMAFNSTGIINETSDHSEILDTTNSYLIKTCMILVFLSSIFGYCKEAGQIFQQKRNYFMDISNVLEWIIYTTGIIFVLPLFVEIPAHLQWQCGAIAVYFYWMNFLLYLQRFENCGIFIVMLEVILKTLLRSTVVFIFLLLAFGLSFYILLNLQDPFSSPLLSIIQTFSMMLGDINYRESFLEPYLRNELAHPVLSFAQLVSFTIFVPIVLMNLLIGLAVGDIAEVQKHASLKRIAMQVELHTSLEKKLPLWFLRKVDQKSTIVYPNKPRSGGMLFHIFCFLFCTGEIRQEIPNADKSLEMEILKQKYRLKDLTFLLEKQHELIKLIIQKMEIISETEDDDSHCSFQDRFKKEQMEQRNSRWNTVLRAVKAKTHHLEP
**Q.** How did the “Co-localization with WT CaM (deconvolved IF images)” value [1] turn out when B1 was run?
**A.** pronounced co-localization

**Q.** What about the “Increase in TRPA1 biotinylation with TurboID-CaM C-lobe versus TurboID” value [2] of the same molecule?
**A.** approximately 40%

**Q.** What about the “Desensitization with 10 mM versus 1.8 mM extracellular Ca2+” value ([3]; 250 µM AITC, 125 µM niflumic acid, n=9) of the same molecule?
**A.** desensitize faster

**Q.** And the “Potentiation by extracellular Ca2+” value ([3]; 250 µM AITC)?
**A.** rapid potentiation

**Q.** And the Desensitization time constant ([3]; +80 mV, 250 µM AITC)?
**A.** 12.5 s

**Q.** And the Potentiation time constant ([3]; +80 mV, 250 µM AITC)?
**A.** 2.2 s

**Q.** What about the “Desensitization after extracellular Ca2+ addition” value ([3]; within 25 seconds of 1.8 mM Ca2+) of the same molecule?
**A.** nearly complete desensitization

**Q.** What about the Desensitization time constant ([3]; −80 mV, 250 µM AITC) of the same molecule?
**A.** 11.9 s

**Q.** And the Potentiation time constant ([3]; −80 mV, 250 µM AITC)?
**A.** 2.7 s

**Q.** And the “CaM binding (CaM-agarose enrichment)” value ([4]; 0.1 µM Ca2+ (resting cytosolic), HEK293T lysate, immunoblot, n=11)?
**A.** robust interaction

**Q.** And the “CaM binding (CaM-agarose enrichment)” value ([4]; absence of Ca2+ (0 µM), HEK293T lysate, immunoblot)?
**A.** failed to bind CaM

**Q.** And the “CaM binding (CaM-agarose enrichment)” value ([4]; intermediate (500 µM) and extracellular (2 mM) Ca2+, n=11)?
**A.** stepwise decrease in binding

B2: W1103A hTRPA1: hTRPA1 with W1103 mutated to alanine (protein)
chain: MKRSLRKMWRPGEKKEPQGVVYEDVPDDTEDFKESLKVVFEGSAYGLQNFNKQKKLKRCDDMDTFFLHYAAAEGQIELMEKITRDSSLEVLHEMDDYGNTPLHCAVEKNQIESVKFLLSRGANPNLRNFNMMAPLHIAVQGMNNEVMKVLLEHRTIDVNLEGENGNTAVIIACTTNNSEALQILLKKGAKPCKSNKWGCFPIHQAAFSGSKECMEIILRFGEEHGYSRQLHINFMNNGKATPLHLAVQNGDLEMIKMCLDNGAQIDPVEKGRCTAIHFAATQGATEIVKLMISSYSGSVDIVNTTDGCHETMLHRASLFDHHELADYLISVGADINKIDSEGRSPLILATASASWNIVNLLLSKGAQVDIKDNFGRNFLHLTVQQPYGLKNLRPEFMQMQQIKELVMDEDNDGCTPLHYACRQGGPGSVNNLLGFNVSIHSKSKDKKSPLHFAASYGRINTCQRLLQDISDTRLLNEGDLHGMTPLHLAAKNGHDKVVQLLLKKGALFLSDHNGWTALHHASMGGYTQTMKVILDTNLKCTDRLDEDGNTALHFAAREGHAKAVALLLSHNADIVLNKQQASFLHLALHNKRKEVVLTIIRSKRWDECLKIFSHNSPGNKCPITEMIEYLPECMKVLLDFCMLHSTEDKSCRDYYIEYNFKYLQCPLEFTKKTPTQDVIYEPLTALNAMVQNNRIELLNHPVCKEYLLMKWLAYGFRAHMMNLGSYCLGLIPMTILVVNIKPGMAFNSTGIINETSDHSEILDTTNSYLIKTCMILVFLSSIFGYCKEAGQIFQQKRNYFMDISNVLEWIIYTTGIIFVLPLFVEIPAHLQWQCGAIAVYFYWMNFLLYLQRFENCGIFIVMLEVILKTLLRSTVVFIFLLLAFGLSFYILLNLQDPFSSPLLSIIQTFSMMLGDINYRESFLEPYLRNELAHPVLSFAQLVSFTIFVPIVLMNLLIGLAVGDIAEVQKHASLKRIAMQVELHTSLEKKLPLWFLRKVDQKSTIVYPNKPRSGGMLFHIFCFLFCTGEIRQEIPNADKSLEMEILKQKYRLKDLTFLLEKQHELIKLIIQKMEIISETEDDDSHCSFQDRFKKEQMEQRNSRANTVLRAVKAKTHHLEP
**Q.** Which “TRPA1 biotinylation with TurboID-CaM C-lobe” value [2] does the source give for B2 here?
**A.** loss in biotinylation

**Q.** What about the “Faster desensitization rate with 10 mM than with 1.8 mM extracellular Ca2+” value ([3]; 250 µM AITC, 125 µM niflumic acid, n=10 or 11) of the same molecule?
**A.** approximately 3 fold

**Q.** And the “Potentiation by extracellular Ca2+” value ([3]; 250 µM AITC)?
**A.** rapid potentiation

**Q.** And the “Slower desensitization than WT hTRPA1 with 1.8 mM Ca2+” value ([3]; 250 µM AITC, 10 mM extracellular Ca2+, 125 µM niflumic acid)?
**A.** approximately 4 fold

**Q.** What about the “Desensitization profile with buffered intracellular Ca2+” value ([3]; 500 µM EGTA-AM 20 min pre-incubation) of the same molecule?
**A.** delayed desensitization profile compared to WT hTRPA1 channels and a faster desensitization profile than W1103A hTRPA1 channels without intracellular Ca^2+ buffering

**Q.** What about the “Potentiation kinetics versus WT hTRPA1, buffered intracellular Ca2+” value ([3]; 500 µM EGTA-AM, n=8) of the same molecule?
**A.** did not exhibit a significant change to potentiation kinetics

**Q.** What about the “Residual activity after extracellular Ca2+ (of initial activity)” value ([3]; 5 minutes after 1.8 mM extracellular Ca2+, n=10 or 12 oocytes) of the same molecule?
**A.** 10–20%

**Q.** And the “Increase in translocated charge versus WT hTRPA1” value ([3]; +80 mV)?
**A.** 10 fold

**Q.** What about the “Slowing of desensitization versus WT hTRPA1, intracellular Ca2+ chelated” value ([3]; +80 mV, n=8) of the same molecule?
**A.** 10.5 fold

**Q.** And the “Slowing of potentiation versus WT hTRPA1” value ([3]; +80 mV)?
**A.** ~ 1.8 fold

**Q.** What about the “Slowing of desensitization versus WT hTRPA1” value ([3]; +80 mV, n=10 or 12 oocytes) of the same molecule?
**A.** 20 fold

**Q.** What about the “Increase in translocated charge versus WT hTRPA1” value ([3]; −80 mV) of the same molecule?
**A.** 20 fold

**Q.** And the “Slowing of desensitization versus WT hTRPA1, intracellular Ca2+ chelated” value ([3]; −80 mV, n=8)?
**A.** 10.7 fold

**Q.** What about the “Slowing of potentiation versus WT hTRPA1” value ([3]; −80 mV) of the same molecule?
**A.** ~ 3 fold

**Q.** What about the “Slowing of desensitization versus WT hTRPA1” value ([3]; −80 mV, n=10 or 12 oocytes) of the same molecule?
**A.** 15 fold

**Q.** What about the “CaM binding at basal Ca2+ concentration” value ([4]; basal Ca2+, n=3 independent experiments) of the same molecule?
**A.** completely ablated CaM binding

**Q.** And the “AITC sensitivity versus WT hTRPA1” value ([5]; Ca2+-free)?
**A.** slightly reduced AITC sensitivities

**Q.** What about the “Gating kinetics and peak current amplitudes” value ([5]; absence of Ca2+, activation and closing at +80 mV, n=8) of the same molecule?
**A.** not significantly different from WT hTRPA1

B3: WT C. elegans TRPA1: WT C. elegans TRPA1, MBP-tagged (protein)
chain: MSKKSLGLDVRLELEGLISNDDTIRSEKDGRQASIFRVAELDARTEADNLRSIIHQSAREGNVNALQEALLKAPLAVNAQDGDFMTPLHYAARYGNYDAVKLLLSKNALPNTKNREGDTPLHIASKYIYGYSDICSIIDEDQADSARKYNTATKKIINALVSENAEIDPVNKYQLTPLHYAAMKSNFSALHALIKLKADVDAEDDNKMTPLLLACVHGSQEIIQELIKANSNVTKRDQRLNTVFHIVALRGEPEYLEMMMDHDPVEAIKALNLFNNEKKTPLRMAVEGNHPETLKKILQMEKKNSCKWMDREKELIHFAAEKGFLEVLKALVEAGGNKNELNEVKAVPLHVAAQMNQLEVVSYLIEEEKDNIDVVDEQGLTPLMMAVTHDSKKCVEYLIAKKANLTITDKDERTPVFIGAKFNALSSVEYILDHLRKKNKETERSALKSPTRNTLRIVSEDVRRTMVNMVDRDQNTPMHIVASNGYLEMMQLLQKHGASITQVNEDEETALHRAAIGGQTGAVRQLLEWDIRLLLMKDEMGNSALHLAARSGHDATTKVLLDNGADKEAKNSYQKTPLQVAVDSGKLETCQRLVAKGAQIESSSDTKTVLHTAAFYGNESIVRYFIAEGVTIDRRDEEGKTAFDIACENDHKDVARAFLETDQWKNLMIPCDVIPLDKHRNPVNMKRRTPFRTLLTKFPELASFVMDNCIEKSKEETDSTQSVAYNFEFLDDTYMMRCVSDDGTGEQLIGCKSAYDEDFKLEKDAQSYASNYDRVYKYHPLKLMADAEKLHLLNHPLSKALLKYKWNRLGRPMYYFALFMYLVFIVSLTQYVRHTKAPYNVWNEESYYDSEYFDENETCPQINTTKPDVVWKIIIQTLAVCQILVECFQLFQRKFAYLVNWENWIDCFIYSTALITVYDFSECSATSGVRQNWQWILAALCIFFGWINLLFMIRKMPRFGIFVVMFVDIVKTFFRFFPVFVLFIIAFSSSFYVILQNRPEFSTIFMSPLKTTVMMIGEFEFTGIFHGDETTHAEKMFGPAHTAVACALFFFFCIIMTILLMNLLVGLAVDDIKGVQEKAELKRLAMQVDLVLQIEASLHFFIQRTKKYATCRYATFPYGKLHKTGFAGWWSNFRRRFGLSVSTDPEIDEMYEREAEFTSEMTQKLQNQAAKLKNIQENIDVMYEKQVRLEAIIAKLATGLNINIELEEKDN
**Q.** How did the “CaM binding of TRPA1 species orthologues” value ([4]; MBP-tagged constructs, absence or presence of Ca2+, four independent experiments) turn out when B3 was run?
**A.** failed to bind CaM
